Assay results gathered from unrelated publications.
Each line is one published result; the experiments were not run side by side. pIC50, pKd, pKi: −log10 of the molar value.
BCL2L1: Bcl-2-like protein 1 (BCL2L1, Homo sapiens, UniProt Q07817)
PPO3: PPO3 (Agaricus bisporus, UniProt C7FF04)
CNR1: Cannabinoid receptor 1 (CNR1, Homo sapiens, UniProt P21554)

Cc1cc(C)c2c(N)c(C(=O)Nc3ccon3)sc2n1 has a pKi of 6.30 (Adenosine receptor A2a (ADORA2A, Homo sapiens, UniProt P29274); ligand displacement; radioligand).
For Cc1c(-c2ccc(N3CCc4cccc(C(=O)Nc5nc6ccccc6s5)c4C3)nc2C(=O)NCCOCCOCCOCCO)cnn1CC12CC3CC(CC(C3)C1)C2, the pKi was 10.95 (BCL2L1; ligand displacement; AlphaScreen).
O=C1Nc2ccc(I)cc2/C1=C/c1cc(Br)c(O)c(Br)c1 gave a pIC50 of 7.90 (Serine/threonine-protein kinase A-Raf (ARAF, Homo sapiens, UniProt P10398); enzyme activity; inhibitor).
Cn1cc2c(C(=O)O)ccc(NS(=O)(=O)c3ccc(OCC4CCC4)c(Cl)c3)c2n1 has a pIC50 of < 3.76 (cGMP-specific 3',5'-cyclic phosphodiesterase (PDE5A, Homo sapiens, UniProt O76074); enzyme activity).
The pKd of CN(C)C(=O)c1cc2cnc(Nc3ccc(C(=O)NCCCCCCOc4cccc5c4C(=O)N(C4CCC(=O)NC4=O)C5=O)cc3)nc2n1C1CCCC1 (centres unmarked) is reported as 6.80 (Aurora kinase B (AURKB, Homo sapiens, UniProt Q96GD4); binding; competition with immobilised ligand).
Cc1ncsc1-c1ccc([C@H](C)NC(=O)[C@@H]2C[C@@H](O)CN2C(=O)[C@@H](NC(=O)CCCCCCCNC(=O)c2nc(N3CCc4cccc(C(=O)Nc5nc6ccccc6s5)c4C3)ccc2-c2cnn(CC34CC5CC(CC(C5)C3)C4)c2C)C(C)(C)C)cc1 has a pKi of 8.88 (BCL2L1; ligand displacement; AlphaScreen).
For CCCC[C@@H](NC(=O)[C@@H](Cc1cn(C(=O)OC)c2ccccc12)NC(=O)[C@H](CC(C)(C)C)NC(=O)N1[C@H](C)CCC[C@@H]1C)C(=O)O, the pIC50 was 6.35 (Endothelin-1 receptor (EDNRA, Homo sapiens, UniProt P25101); ligand displacement; radioligand; cell membranes).
With O=C(O)c1cc(-c2ccc(-n3ccnn3)cc2)c2ccc(-c3ccc(C(F)(F)F)cc3)cc2c1 the pKi was 5.41 (Sigma non-opioid intracellular receptor 1 (SIGMAR1, Homo sapiens, UniProt Q99720); cell-free assay; radioligand).
The pIC50 of O=C(CSc1nc2ccccc2cc1C=Nn1c(S)nnc1-c1ccccc1)Nc1ccc(Cl)cc1Cl is reported as < 4.30 (PPO3; enzyme activity; inhibitor).
With CC1(C)CCC(c2ccc(Cl)cc2)=C(CN2CCN(c3ccc(C(=O)NS(=O)(=O)c4ccc(N[C@H](CCN(CCOCCOCCOCCNc5cccc6c5C(=O)N(C5CCC(=O)NC5=O)C6=O)C5CC5)CSc5ccccc5)c(S(=O)(=O)C(F)(F)F)c4)cc3)CC2)C1 (some centres unmarked) the pKi was 8.06 (BCL2L1; ligand displacement; AlphaScreen).
With CCCCCCCCCCCCCCCC(=O)O the pKd was 4.02 (Vitamin K-dependent protein C (PROC, Homo sapiens, UniProt P04070); binding; SPR).
With Cc1ccccc1NC(=O)CSc1nc2ccccc2cc1C=Nn1c(S)nnc1-c1ccccc1 the pIC50 was < 4.30 (PPO3; enzyme activity; inhibitor).
COc1ccc2c(=O)[nH]c3c(nnn3Cc3ccc(C)cc3)c2c1 gave a pIC50 of < 5.00 (Poly [ADP-ribose] polymerase 1 (PARP1, Homo sapiens, UniProt P09874); enzyme activity; inhibitor; fluorescence).
Cc1c(-c2ccc(N3CCc4cccc(C(=O)Nc5nc6ccccc6s5)c4C3)nc2C(=O)NCCCCNc2cccc3c2C(=O)N(C2CCC(=O)NC2=O)C3=O)cnn1CC12CC3CC(CC(C3)C1)C2 (centres unmarked) has a pKi of 8.83 (BCL2L1; ligand displacement; AlphaScreen).
With O=c1c(NCCc2ccccc2C(F)(F)F)c(Nc2ccc(Cl)cc2)c1=O the pIC50 was 5.87 (CNR1; calcium signal; antagonist; fluorescence).
The pKi of Cc1c(-c2ccc(N3CCc4cccc(C(=O)Nc5nc6ccccc6s5)c4C3)nc2C(=O)NCCOCCOCCOCCNc2cccc3c2C(=O)N(C2CCC(=O)NC2=O)C3=O)cnn1CC12CC3CC(CC(C3)C1)C2 (centres unmarked) is reported as 9.82 (BCL2L1; ligand displacement; AlphaScreen).
For COc1ccc(NC(=O)CSc2nc3ccccc3cc2C=Nn2c(S)nnc2-c2ccccc2)cc1, the pIC50 was < 4.30 (PPO3; enzyme activity; inhibitor).
With Cc1ncsc1-c1ccc([C@H](C)NC(=O)[C@@H]2C[C@@H](O)CN2C(=O)[C@@H](NC(=O)CCCCCCCS(=O)(=O)NC(=O)c2nc(N3CCc4cccc(C(=O)Nc5nc6ccccc6s5)c4C3)ccc2-c2cc(C#N)n(CC34CC5CC(CC(C5)C3)C4)c2C)C(C)(C)C)cc1 the pKi was 8.21 (BCL2L1; ligand displacement; AlphaScreen).
CC1(C)CCC(c2ccc(Cl)cc2)=C(CN2CCN(c3ccc(C(=O)NS(=O)(=O)c4ccc(N[C@H](CCNCCOCCOCCOCCNc5cccc6c5C(=O)N(C5CCC(=O)NC5=O)C6=O)CSc5ccccc5)c(S(=O)(=O)C(F)(F)F)c4)cc3)CC2)C1 (some centres unmarked) has a pKi of 9.57 (BCL2L1; ligand displacement; AlphaScreen).
The pIC50 of O=c1c(NCCc2ccc(Cl)cc2Cl)c(Nc2ccc(Cl)cc2)c1=O is reported as < 5.00 (CNR1; calcium signal; antagonist; fluorescence).
With CC(C)[C@@H](CN1CCc2ccccc2C1)NC(=O)c1cccc(-c2cccc(C#N)c2)c1 the pKi was 5.39 (Mu-type opioid receptor (Oprm1, Mus musculus, UniProt P42866); ligand displacement; radioligand).
NC(=O)c1nnn(Cc2cc(Cl)c(C(=O)c3ccc(Cl)cc3)c(Cl)c2)c1N gave a pIC50 of 5.81 (CNR1; cAMP; antagonist).
For C[C@H](NC(=O)CNC(=O)c1cccc(Cl)c1)c1ccccc1, the pKi was 7.18 (Probable G-protein coupled receptor 139 (GPR139, Homo sapiens, UniProt Q6DWJ6); ligand displacement; radioligand; cell membranes).
